From PubChem BioAssay
Efa HMGR inh: inhibitors of class II HMG-CoA reductase from Enterococcus faecalis | purified E. faecalis HMGR, NADPH absorbance 340 nm kinetic | inhibition, % at 10 µM | 0.41% of 190,000 active | AID 1066;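 active means inhibition above a set limit, the median over all tested compounds plus 3 SD, cut at about 9.5% in these data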;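 further: enzyme runs in reverse so mevalonate oxidation gives rising NADPH absorbance; 0% = complete reaction with DMSO and 100% = background rate lacking mevalonate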
Yeast lifespan up: yeast lifespan extension; S. cerevisiae growth with nicotinamide, OD615; deaD strain in restrictive glucose medium; inhibition of the nicotinamide effect, % at 10 µM; 0.68% of 130,000 active; AID 775;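 active means inhibition above a set limit, placed 3 SD over the median of all compounds, cut at about 26% in these data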;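 further: 0% = nicotinamide-treated wells and 100% = cells grown without nicotinamide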
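Assay system: engineered S. cerevisiae DeaD replicative-lifespan strain, galactose-grown log-phase cells; medium: restrictive CSMM-D dextrose medium; also added: nicotinamide, 1.5 mM, co-present with compound; schedule: 48 h compound exposure at 30 °C, humidified; detection: absorbance at 615 nm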
RAM inhibit: blocks the yeast RAM network; 1.8% of 190,000 active; S. cerevisiae dse1pr::URA3 reporter, 5-FOA growth OD615, 2 d; analog-sensitive cbk1-as2 kinase mutant strain; inhibition, % at 50 µM; AID 868;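 active means inhibition above a set limit, 3 SD over mean compound inhibition, cut at about 8.4% in these data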;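 further: 0% = DMSO-only wells with no growth and 100% = 10 µM 1-NA-PP1 full growth; inhibition rescues growth on 5-FOA so higher OD means more RAM inhibition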
Yeast growth inh: yeast BB579 growth reduction in restrictive medium | 0.51% of 140,000 active | AID 804 | inhibition, % at 10 µM | S. cerevisiae BB579 growth, OD615, 48 h;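 active means inhibition above a set limit, 3 SD over the mean compound inhibition, cut at about 44% in these data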
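System: Saccharomyces cerevisiae DeaD strain BB579, replicative lifespan model yeast | Buffer or medium: Restrictive glucose-based CSMM-D medium | Times: 4 h preincubation and 48 h exposure at 30 °C | Detection: OD615 turbidity measurement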
INS promoter inh: TRM-6 insulin promoter activity inhibition | inhibition, % at 2 µM | 0.9% of 130,000 active | TRM-6 cells (human fetal islet line), insulin promoter-eGFP reporter, imaging; reporter expression induced with tamoxifen | AID 1273;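 active means inhibition above the mean plus 3 SD, with well images judged a real hit on visual review, cut at about 60% in these data, passing the limit was not always enough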
Starred values were filed as active, the others as inactive. This is a sample that favours compounds with a hit; in the whole collection about 3.7% have one here.

For CC(C)CCOc1ccc(C(=O)N2CCCC2C(=O)O)cc1 (stereo not given) the results were Efa HMGR inh 1 and RAM inhibit 1.
`COc1ccc(C(C(=O)NCCC(C)C)N(CCN2CCOCC2)C(=O)Cn2nnc3ccccc32)c(OC)c1` (stereo not given) gave Efa HMGR inh -3 and RAM inhibit 1.
CC1=[N+](C)N(c2ccccc2)C(=O)C1N=Cc1c(Cl)cccc1Cl (stereo not given) was read as Efa HMGR inh 0, Yeast lifespan up 35*, RAM inhibit 0 and Yeast growth inh -8.
Screening Cc1nn(Cc2ccccc2)c(Cl)c1C(=O)OCc1nnc(-c2ccc(Cl)cc2)o1 returned Efa HMGR inh -1, Yeast lifespan up -7, RAM inhibit 8.6* and Yeast growth inh -28.
O=c1c(Br)c(N2CCCCC2)cnn1-c1ccccc1 was read as Efa HMGR inh -5 and RAM inhibit 2.
Screening O=S(=O)(Nc1nc2ccccc2[nH]1)c1ccccc1 returned Efa HMGR inh -4, Yeast lifespan up 1, RAM inhibit 1 and Yeast growth inh -22.
For CC(C)C1OC(c2cccc(NC(=O)c3cccs3)c2)OCC1(C)C (stereo not given) the results were Efa HMGR inh 4, RAM inhibit 9.3* and INS promoter inh -7.
CN1C(=O)C(O)(CC(=O)/C=C\c2ccc3c(c2)OCO3)c2ccccc21 (stereo not given) was read as Efa HMGR inh 11* and RAM inhibit 1.
For CCc1ccc(NC(=O)CSc2nc(NS(=O)(=O)c3ccccc3)cc(=O)[nH]2)cc1 the results were Efa HMGR inh 10* and RAM inhibit 2.
CC(=O)Oc1cc(C(C)C)c(OCCN(C)C)cc1C was read as Efa HMGR inh 9.7*, Yeast lifespan up 4, RAM inhibit 1, Yeast growth inh -42 and INS promoter inh 13.
CCOC(=O)c1c[nH]c2c(C(F)(F)F)cccc2c1=O was read as Efa HMGR inh 5 and RAM inhibit 2.
For Cc1ccnc(N2C(=O)CSC2c2ccc(Cl)cc2)c1 (stereo not given) the results were Efa HMGR inh -2, Yeast lifespan up 0, RAM inhibit 0, Yeast growth inh -7 and INS promoter inh 50.
Screening CCOC(=O)c1cnc(SC)nc1Oc1cccc(NS(=O)(=O)c2ccccc2)c1 returned Efa HMGR inh -2, Yeast lifespan up 3, RAM inhibit 6, Yeast growth inh -14 and INS promoter inh 30.
Screening O=C(C(=O)N1CCCc2ccccc21)N1CCCc2ccccc21 returned Efa HMGR inh -1, Yeast lifespan up 1, RAM inhibit 0, Yeast growth inh -8 and INS promoter inh 3.
Screening CCOC(=O)N1CCN(C(=O)/C(=C/c2ccc(Br)cc2)NC(=O)c2ccc(OC)cc2)CC1 returned Efa HMGR inh -3, Yeast lifespan up 7, RAM inhibit 0, Yeast growth inh -35 and INS promoter inh 21.
CC(Oc1ccc(-c2ccccc2)c(F)c1)c1ccn(S(=O)(=O)c2ccc(F)cc2)n1 (stereo not given) was read as Efa HMGR inh -3, Yeast lifespan up 1, RAM inhibit 9.4*, Yeast growth inh -27 and INS promoter inh -42.
`CN(Cc1ccc(F)cc1)C(=O)c1ccc2c(c1)NC(=O)CS2` gave Efa HMGR inh 12* and RAM inhibit 1.
For CCc1ccc(N(C(=O)Cc2cccs2)C(C(=O)NC2CCCCC2)c2cn(C)nc2C)cc1 (stereo not given) the results were Efa HMGR inh -2, Yeast lifespan up 7, RAM inhibit 8.5*, Yeast growth inh -55 and INS promoter inh -9.
Screening Oc1c(Br)cc(Br)cc1/C=N/c1nc2c(s1)CCCC2 returned Efa HMGR inh -4, Yeast lifespan up -15, RAM inhibit -1 and Yeast growth inh 99*.
For CC1=[N+](C)N(c2ccccc2)C(=O)C1N=Cc1ccccc1Cl (stereo not given) the results were Efa HMGR inh -4, Yeast lifespan up 3, RAM inhibit 2, Yeast growth inh -15 and INS promoter inh -17.
For CCN(CC(=O)Nc1cccc(OC)c1)C(=O)c1ccc(C)s1 the results were Efa HMGR inh -5, Yeast lifespan up -17, RAM inhibit 0, Yeast growth inh -29 and INS promoter inh 23.
O=c1c(Cc2ccccc2)c(O)ccn1CCc1cnc[nH]1 was read as Efa HMGR inh -6 and RAM inhibit 0.
`Cn1c(/C(C#N)=N/O)nc2ccccc21` gave Efa HMGR inh 11*, RAM inhibit 0, Yeast growth inh -46 and INS promoter inh -390.
COc1cccc(CN2CCN(C3CCN(c4ccccc4C)CC3)CC2CCO)c1 (stereo not given) was read as Efa HMGR inh 11* and RAM inhibit 3.
Screening CC(C)[C@@H]1NC(=O)c2cc([N+](=O)[O-])cc(F)c2NCCC[C@@H](C(N)=O)NC(=O)[C@H](CO)NC1=O returned Efa HMGR inh -7, Yeast lifespan up -4, RAM inhibit 0, Yeast growth inh -2 and INS promoter inh 25.
Screening COc1ccccc1NC(=O)COC(=O)C12CC3CC(CC(Cl)(C3)C1)C2 returned Efa HMGR inh -5, RAM inhibit 11* and INS promoter inh -11.
For COc1ccc(C(=O)NNC(=O)CCn2nnc(-c3ccc(C)cc3)n2)cc1OC the results were Efa HMGR inh 0, RAM inhibit 9.2* and INS promoter inh 0.
`COc1ccc2nc(SCc3cccc(C)c3)nc(C)c2c1` gave Efa HMGR inh 2, Yeast lifespan up -7, RAM inhibit 6 and Yeast growth inh -47.
For CCC(=O)N(CCC(c1ccccc1)c1ccco1)Cc1cccs1 (stereo not given) the results were Efa HMGR inh 1, Yeast lifespan up 4, RAM inhibit 1, Yeast growth inh -47 and INS promoter inh 0.
Screening CNC(=S)N1N=C(c2ccc(C)cc2)CC1c1ccc(Cl)cc1 (stereo not given) returned Efa HMGR inh -1, Yeast lifespan up -18, RAM inhibit 3, Yeast growth inh -27 and INS promoter inh -11.
`COC(=O)CS(=O)(=O)c1nnc([C@H](Cc2ccccc2)NC(=O)OC(C)(C)C)o1` gave Efa HMGR inh 1, Yeast lifespan up -8, RAM inhibit 2, Yeast growth inh -47 and INS promoter inh 70*.
`COc1ccc(CNC(=O)C2CCCN2S(=O)(=O)c2ccc(Cl)cc2)cc1` (stereo not given) gave Efa HMGR inh 18*, RAM inhibit 0, Yeast growth inh -39 and INS promoter inh -72.
Screening O=C(O)Cc1ccc(O)c(F)c1 returned Efa HMGR inh -7, Yeast lifespan up 15, RAM inhibit 0, Yeast growth inh -49 and INS promoter inh -38.
`O=C(O)c1ccc(C=C(c2nc3ccccc3s2)c2nc3ccccc3s2)cc1` gave Efa HMGR inh 3 and RAM inhibit 2.
Cn1nnnc1SCCNCC#Cc1ccccc1 was read as Efa HMGR inh -2, Yeast lifespan up 114*, RAM inhibit 1, Yeast growth inh -14 and INS promoter inh 9.
`COc1cc(/C=C2\SC(=S)N(CC(=O)Nc3ccccn3)C2=O)cc(OC)c1OC` gave Efa HMGR inh -1, Yeast lifespan up -4, RAM inhibit 6 and Yeast growth inh -38.
